Screens (PubChem)
An excerpt weighted towards active compounds, which were near 3.1% of everything screened.
hERG protect: shields human hERG channel from block by proarrhythmic agents | CHO-hERG, FluxOR thallium flux, dofetilide IC70 present | AID 1511 | activation (rescue from dofetilide block), less the hit threshold, % at 10 µM | 310,000 compounds, 0.51% hits | Q12809;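 active means activation above the mean of controls blocked by dofetilide plus 5 SD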;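 further: thallium influx through hERG after potassium depolarization seen as dye fluorescence rise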
KCNQ1 inh: inhibitors of human KCNQ1 potassium channel; P51787; CHO-K1 KCNQ1, FluxOR thallium flux fluorescence; active compounds read high; B-score at 10 µM; 310,000 compounds, 1.3% hits;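 active means compounds whose thallium flux B-score, printed positive for inhibition, exceeds three library SD while starting fluorescence stays within three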;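 further: channel opened by potassium depolarization with thallium stimulus after 20 min compound exposure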
KCNK9 block: blocks the human KCNK9 two-pore domain potassium channel; 310,000 compounds, 1.2% hits; B-score at 10 µM; AID 488922; HEK293 KCNK9, FluxOR thallium flux fluorescence; active compounds read low; Q9NPC2;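 active means ratio B-score over 3 SD below the library mean, with starting fluorescence within 5 SD of its mean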;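 further: negative B-score means less thallium flux so channel inhibition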
Target sequence (Q9NPC2 whole entry, looked up, the tested form may be a part): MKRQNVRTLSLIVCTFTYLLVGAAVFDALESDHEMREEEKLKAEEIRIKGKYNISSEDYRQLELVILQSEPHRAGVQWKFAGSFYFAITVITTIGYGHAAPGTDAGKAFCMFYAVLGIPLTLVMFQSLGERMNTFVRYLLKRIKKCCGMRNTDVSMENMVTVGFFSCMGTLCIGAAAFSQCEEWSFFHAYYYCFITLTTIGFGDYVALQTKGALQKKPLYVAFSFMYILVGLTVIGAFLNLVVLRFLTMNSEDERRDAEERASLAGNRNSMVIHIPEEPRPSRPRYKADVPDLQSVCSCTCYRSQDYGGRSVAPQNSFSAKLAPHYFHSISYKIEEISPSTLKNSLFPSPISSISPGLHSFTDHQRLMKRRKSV
KCNK3 inh: human KCNK3 channel inhibition, primary screen; O14649; CHO-KCNK3 thallium flux, FluxOR fluorescence; active compounds read low; B-score at 10 µM; 340,000 compounds, 0.84% hits;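 active means B-score under library mean minus 4 SD, starting fluorescence ratio at most library mean plus 5 SD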;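 further: more negative B-score means stronger inhibition of thallium flux through KCNK3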
KCNQ1 pot: potentiates or activates the human KCNQ1 potassium channel | P51787 | CHO-K1 KCNQ1, thallium flux FluxOR fluorescence; active compounds read high | B-score at 10 µM | 310,000 compounds, 0.35% hits | AID 2648;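 active means fluorescence ratio B-score, a plate-corrected score, at least three library SD, with initial intensity B-score within 5 SD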
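assay system = CHO-K1 cells stably expressing KCNQ1 | medium = assay buffer, equal DMSO in all wells | timing = 37 °C overnight plating, 90-min dark dye load, 20-min compound pretreatment | measured by = kinetic FluxOR thallium fluorescence, 10-s 1-Hz baseline, 110-s post-stimulus read | measure = fluorescence change relative to baseline, converted to B score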
Large screens that a line does not name were inactive.

O=[N+]([O-])c1ccccc1/C=N/N1CCN(c2ccc(Cl)cc2)CC1	KCNK9 block -7.66
CCCn1c2c(c(O)c(C(=O)Nc3nccs3)c1=O)CCCC2	KCNK9 block -6.63
CC(=O)Nc1ccc(S(=O)(=O)N2CCCC(C(=O)N3CCN(c4ccccc4)CC3)C2)cc1 (stereo unspecified)	none
CCCCCc1ccc(OCCC[n+]2ccccc2)c(CCCCC)c1	none
CC1CCCC(NC(=O)CCNS(=O)(=O)c2ccc(Br)cc2)C1C (stereo unspecified)	none
OC(c1ccc(F)cc1)(C1CCCCC1)C(CN1CCOCC1)c1ccccc1 (stereo unspecified)	KCNQ1 inh 8
Cc1ccccc1CN1C(=O)/C(=C\c2ccc(C(=O)NCCN3CCOCC3)cc2)Sc2ccccc21	none
Cc1ccc(C2=NN(C(=O)c3ccccc3F)C(c3ccccc3F)C2)cc1 (stereo unspecified)	KCNQ1 inh 7
O=C(NC(=S)N1CCN(c2nc(-c3ccccc3)cs2)CC1)c1cncc(Br)c1	hERG protect 89, KCNQ1 pot 56
O=C(/C=C/c1ccccc1O)c1ccco1	none
COc1ccc(C(=O)N[C@H](C(=O)N2CCN(c3ccccc3F)CC2)C(C)C)cc1	hERG protect 4.9
CC(=O)c1cccc(CN2CCCC(C(=O)Nc3ccc(-c4ccco4)cc3)C2)c1 (stereo unspecified)	none
CCOC(=O)N1C2=NC(C(=O)OC)=C(C(=O)OC)[C@@H]3N(Cc4ccccc4)c4ccccc4[C@]23C[C@H]1C(=O)OC	KCNK9 block -7.7 (no result: KCNK3 inh)
CCOc1ccccc1C(=O)N[C@H](C(=O)OCc1cc(=O)oc2cc(C)ccc12)C(C)C	KCNK9 block -6.7
CC(=O)N1CCC(O)(c2ccc3c(c2)OCO3)CC1	none
COc1cccc(-c2nc(N3CCCCC3C)c3ccccc3n2)c1O (stereo unspecified)	KCNQ1 inh 8
C=COCCNC(=S)Nc1cccc(Cl)c1	none
CSc1nc(N)nc(SCC(=O)C23CC4CC(CC(C4)C2)C3)c1C#N	KCNK9 block -7.5
CC(C)(C)[C@@H]1CCC(=O)N(CC[C@H](Sc2ccccc2)c2ccccc2)CC1	KCNQ1 inh 6
CCN(Cc1ccccc1)C(=S)NC(=O)c1ccccc1Br	hERG protect 22, KCNQ1 pot 43
Cc1cc(C(=O)C(C)OC(=O)c2ccc(NC(=O)CC#N)cc2)c(C)n1-c1ccccc1 (stereo unspecified)	none
CN(CC(=O)Nc1ccccc1C(F)(F)F)C(=O)c1ccccc1Sc1ccccc1C#N	KCNK3 inh -9.2 (no result: hERG protect, KCNQ1 inh, KCNK9 block, KCNQ1 pot)
Cc1cccc(C2NC(c3cccc(C)c3)C(C)C(=O)C2C)c1 (stereo unspecified)	none
CC1CCN(c2ccc3c(c2)S(=O)(=O)c2cccc(C(=O)NC4CCCCC4)c2C3=O)CC1	none (no result: hERG protect, KCNQ1 inh, KCNK9 block, KCNQ1 pot)
O=C(c1sc2ccccc2c1Cl)N(Cc1ccccc1Cl)C1CCS(=O)(=O)C1 (stereo unspecified)	KCNK9 block -6.79
CCOC(=O)CC(=O)CSc1nc2c(c(C)c1C#N)CCC2	none
O=C1C=C(O)C(n2cncn2)C(c2ccc(F)cc2)C1 (stereo unspecified)	hERG protect 5.2
O=C(Oc1cccc(C(=S)N2CCOCC2)c1)c1ccc([N+](=O)[O-])cc1	none
Cc1cccc(N(O)C(=O)Nc2cccc(Cl)c2)c1	none
O=C(CNC(=O)c1ccc(Cl)c([N+](=O)[O-])c1)NCC1CCCO1 (stereo unspecified)	none
N#Cc1c(-c2ccccc2)nc(-c2cccnc2)[nH]c1=O	none
Cc1nc(Sc2nnnn2C)c2c3c(sc2n1)CCC3	none (no result: hERG protect, KCNQ1 inh, KCNK9 block, KCNQ1 pot)
Cc1cc2ccccn2c1C(=O)c1ccc(F)cc1	KCNK9 block -7.2
COc1ccc(NC(=O)c2oc3ccccc3c2NC(=O)c2ccco2)c(OC)c1	KCNK9 block -7.8
CC(=O)C(=Nc1ccc(Cl)cc1Cl)NNc1cccc(Cl)c1	KCNQ1 inh 10
O=c1c(-c2ccc(Cl)cc2)[n+]([O-])c2ccccc2n1O	hERG protect 40.2, KCNQ1 pot 32
Cc1ccc(-n2cc(-c3ccccc3)c3c(N4CCN(C)CC4)ncnc32)cc1	none
CCOC(=O)C1=C(COc2ccc(C)cc2)NC(=O)NC1c1cc(C)ccc1C (stereo unspecified)	none
Cc1ccc(C(=O)NCCCN2CCN(CCCNC(=O)c3ccc(C)cc3)CC2)cc1	none
COc1ccccc1OCC(=O)Nc1cc(C(F)(F)F)ccc1-n1cncn1	none
CCOC(=O)C1=C(C)N=c2s/c(=C\c3ccncc3)c(=O)n2C1c1ccc2c(c1)OCO2 (stereo unspecified)	KCNQ1 inh 8
CC(=O)c1c(N2CCN(Cc3ccccc3)CC2)nc(=S)n(Cc2ccccc2)c1C	none
CCCn1c2c(c(O)c(C(=O)Nc3nc(C)cs3)c1=O)CCCC2	none (no result: KCNK3 inh)
CCOC(=O)c1c(C)n(C)c2cc(Br)c(OC)cc12	none
CCOC(=O)C1=NN(C(=O)c2cccc(Br)c2)C(O)(C(C)(C)C)C1 (stereo unspecified)	hERG protect 50.7, KCNQ1 pot 66 (no result: KCNK3 inh)
O=C(COc1ccc(Cl)cc1Cl)N(Cc1ccco1)C1CCS(=O)(=O)C1 (stereo unspecified)	KCNK9 block -7
COc1ccc(NC(=S)NNC(=O)c2ccco2)c(OC)c1	none
Cc1[nH]c(=S)sc1Cc1ccc(F)cc1	KCNQ1 pot 9
Cc1ccc(C)c(NC(=O)c2ccccc2C(=O)c2ccccc2)c1	KCNK9 block -10.2 (no result: KCNK3 inh)
COc1ccc2cc(C(=O)N/N=C/c3sc4ccccc4c3O)ccc2c1	KCNQ1 inh 9
Cc1ccc(Sc2cnn(-c3ccccc3)c(=O)c2Cl)cc1	KCNQ1 inh 10
C/C(=N\OCC(=O)OC(C)C(=O)Nc1ccc(C)c(S(=O)(=O)N2CCOCC2)c1)c1ccc2c(c1)OCO2 (stereo unspecified)	none (no result: hERG protect, KCNQ1 inh, KCNK9 block, KCNQ1 pot)
Oc1c(N=NC(=S)Nc2ccccc2F)c2ccccc2n1Cc1cccc(Cl)c1	hERG protect 16
CCc1ccc(-c2cc(C)no2)cc1S(=O)(=O)N1CCN(c2ccccc2)CC1	KCNQ1 inh 6
S=c1[nH]nc(-c2ccccc2)n1/N=C/c1ccc(-c2ccccc2Cl)o1	KCNQ1 pot 8
O=C(CCCN1CCOCC1)c1ccc2c(c1)OCCO2	none
O=C(NCc1nc2ccccc2[nH]1)c1ccc(S(=O)(=O)N2CCCC2)cc1	hERG protect 8.1
Nc1nc(CN2CCN(c3ccccc3)CC2)nc(N2CCCc3ccccc32)n1	none
C[C@H](CO)N1C[C@H](C)[C@@H](CN(C)S(=O)(=O)c2ccc(F)cc2)Oc2c(NC(=O)CCC(F)(F)F)cccc2C1=O	none (no result: hERG protect, KCNQ1 inh, KCNK9 block, KCNQ1 pot)
CCCN(Cc1ccccc1)C(=S)NC(=O)c1ccccc1[N+](=O)[O-]	hERG protect 29
COc1ccc(C(=O)NC(C(=O)N2CCN(c3ccccc3O)CC2)C(C)C)cc1 (stereo unspecified)	none
Cn1nc(OC(=O)Nc2ccc(Cl)cc2)cc1C(F)(F)F	KCNQ1 inh 8 (no result: KCNK3 inh)
Cc1ccc(-c2nc3ccccc3c(=O)n2O)cc1	hERG protect 7.7
CC1CCCCC12NC(=O)N(CC(=O)NCCc1ccc(S(N)(=O)=O)cc1)C2=O (stereo unspecified)	none (no result: hERG protect, KCNQ1 inh, KCNK9 block, KCNQ1 pot)
COc1ccc(-[n+]2c(C)cc(/C=C3\Sc4ccccc4N3C)cc2C)cc1	KCNQ1 inh 23
COc1ccc(N(CC(=O)Nc2ccccc2OC)S(=O)(=O)c2ccc(NC(C)=O)cc2)cc1	none
